From ChEMBL document CHEMBL1221219, “Selective blockade of 2-arachidonoylglycerol hydrolysis produces cannabinoid behavioral effects” (Nat Chem Biol, 2009)
pIC50: −log10 of the molar value. Active and inactive are the calls of the source. The rule behind the calls is not given here.

Key:
[1] = target: T1, Monoacylglycerol lipase ABHD6 (Mus musculus) (UniProt Q8R2Y0); experiment: Inhibition of ABHD6 in C57B1/6J mouse brain membrane at 10 uM after 30 mins by competitive activity-based protein profiling method; type: cell membranes
T1 sequence (whole entry): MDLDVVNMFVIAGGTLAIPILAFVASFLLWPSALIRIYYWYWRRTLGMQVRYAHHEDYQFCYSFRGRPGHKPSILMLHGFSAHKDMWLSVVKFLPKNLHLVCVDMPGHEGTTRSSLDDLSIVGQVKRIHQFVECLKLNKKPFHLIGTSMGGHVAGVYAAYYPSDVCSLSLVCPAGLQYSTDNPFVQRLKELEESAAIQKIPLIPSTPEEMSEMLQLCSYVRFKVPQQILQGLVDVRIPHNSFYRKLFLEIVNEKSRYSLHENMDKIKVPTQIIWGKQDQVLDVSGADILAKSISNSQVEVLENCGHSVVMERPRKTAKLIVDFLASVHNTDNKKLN
In short: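 Mouse brain membrane proteome at 1 mg ml^-1 in PBS was preincubated with inhibitor (1 nM-10 μM) for 30 min at 37°C. FP-rhodamine was then added at 2 μM final for 30 min at room temperature, followed by SDS-PAGE and in-gel fluorescence scanning.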

Mus musculus [2] = experiment: Inhibition of CTHA in C57B1/6J mouse brain membrane at 16 mg/kg, ip after 4 hrs by competitive activity-based protein profiling-MudPIT method; type: functional, organism-based; parameters: dose 16 mg/kg
In short: (§1)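 Mice were dosed 16 mg kg^-1 i.p. or vehicle and killed at 4 h. Brain membrane proteomes were labelled with FP-biotin, avidin-enriched, trypsin-digested on bead, analysed by multidimensional LC-MS and identified by SEQUEST.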

[3] = target: T2, Fatty-acid amide hydrolase 1 (Mus musculus, UniProt O08914); experiment: Inhibition of FAAH in C57B1/6J mouse brain membrane after 20 mins by using oleamide as a substrate by LC-MS method; type: cell membranes
T2 sequence (O08914 whole entry): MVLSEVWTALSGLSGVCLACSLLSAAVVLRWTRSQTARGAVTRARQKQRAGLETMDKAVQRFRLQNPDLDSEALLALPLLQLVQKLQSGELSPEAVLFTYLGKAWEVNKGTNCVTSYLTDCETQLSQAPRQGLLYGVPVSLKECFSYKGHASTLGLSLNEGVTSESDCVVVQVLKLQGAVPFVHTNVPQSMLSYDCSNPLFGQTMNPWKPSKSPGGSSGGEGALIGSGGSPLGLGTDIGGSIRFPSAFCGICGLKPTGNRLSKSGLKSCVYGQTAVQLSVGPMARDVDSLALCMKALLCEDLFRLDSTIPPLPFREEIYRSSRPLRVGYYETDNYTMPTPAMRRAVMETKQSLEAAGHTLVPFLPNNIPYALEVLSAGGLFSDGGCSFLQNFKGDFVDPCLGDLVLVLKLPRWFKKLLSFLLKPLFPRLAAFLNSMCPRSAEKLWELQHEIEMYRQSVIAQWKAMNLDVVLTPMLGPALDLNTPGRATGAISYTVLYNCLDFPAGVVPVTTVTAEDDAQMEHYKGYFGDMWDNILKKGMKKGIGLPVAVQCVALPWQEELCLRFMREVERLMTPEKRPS
In short: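 Mouse brain membrane proteome pre-incubated with inhibitor for 30 min at 37°C, then oleamide (FAAH substrate) added. Hydrolysis quantified by an LC-MS substrate assay.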

Mus musculus [4] = experiment: Inhibition of LPL1 in C57B1/6J mouse brain membrane at 16 mg/kg, ip after 4 hrs by competitive activity-based protein profiling-MudPIT method; type: functional, organism-based; parameters: dose 16 mg/kg
In short: (§2)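 After i.p. dosing in 4:1 PEG300:Tween80, male C57Bl/6J mice were killed at 4 h. Brain membrane proteomes from treated and vehicle mice were labelled with FP-biotin. Labelled proteins were enriched on avidin, digested on-bead with trypsin and analysed by multidimensional LC-MS. Proteins were identified by SEQUEST, and dosed samples were compared with vehicle.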

Mus musculus [5] = experiment: Induction of hypothermia in C57B1/6J mouse at 16 mg/kg, ip pretreated with rimonabant; type: functional, organism-based; parameters: dose 16 mg/kg
In short: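 Male C57Bl/6J mice, 6-8 weeks, 20-26 g, given 16 mg kg^-1 i.p. in 4:1 v/v PEG300:Tween80 at 4 μl g^-1; vehicle controls received PEG300:Tween80 alone. Cannabinoid effects were scored in the tetrad test.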

Mus musculus [6] = experiment: Inhibition of PNPLA8 in C57B1/6J mouse brain membrane at 16 mg/kg, ip after 4 hrs by competitive activity-based protein profiling-MudPIT method; type: functional, organism-based; parameters: dose 16 mg/kg; in short: as §2
Mus musculus [7] = experiment: Inhibition of JZL184 induced immobility in C57B1/6J mouse at 16 mg/kg, ip; type: functional, organism-based; parameters: dose 16 mg/kg
Mus musculus [8] = experiment: Inhibition of MAGL in C57B1/6J mouse brain membrane at 16 mg/kg, ip after 4 hrs by competitive activity-based protein profiling-MudPIT method; type: functional, organism-based; parameters: dose 16 mg/kg; in short: as §2
Mus musculus [9] = experiment: Inhibition of ABHD3 in C57B1/6J mouse brain membrane at 16 mg/kg, ip after 4 hrs by competitive activity-based protein profiling-MudPIT method; type: functional, organism-based; parameters: dose 16 mg/kg; in short: as §1
Mus musculus [10] = experiment: Change in 2-AG levels in intraperitoneally dosed C57B1/6J mouse brain by LC-MS; type: functional, organism-based
In short: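 Male C57Bl/6J mice given 4, 8, 16 or 40 mg kg^-1 i.p. in 4:1 PEG300:Tween80 at 4 μl g^-1, or vehicle, and killed after 4 h. Whole-brain lipids were quantified by LC-MS.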

Mus musculus [11] = experiment: Inhibition of MAGL in orally dosed C57B1/6J mouse brain membrane after 4 hrs; type: functional, organism-based
In short: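 Oral dosing used male C57Bl/6J mice (6-8 weeks) given inhibitor in PEG300 vehicle at 4 ul g^-1, handled as for i.p. dosing. Brains were taken 4 h later for analysis of brain membrane hydrolase activity.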

Mus musculus [12] = experiment: Decrease in arachidonic acid levels in C57B1/6J mouse brain at 16 mg/kg, ip by LC-MS; type: functional, organism-based; parameters: dose 16 mg/kg
In short: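 Mice received 16 mg kg^-1 i.p. in 4:1 PEG300:Tween80 and were killed at 0.5, 1, 2, 4, 8 and 24 h. Brain lipids, including N-acylethanolamines, MAGs, free fatty acids and arachidonic acid, were measured by LC-MS.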

Mus musculus [13] = experiment: Inhibition of FAAH in intraperitoneally dosed C57B1/6J mouse brain membrane after 4 hrs by competitive activity-based protein profiling method; type: functional, organism-based
In short: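 Male C57Bl/6J mice (6-8 weeks, 20-26 g) given inhibitor i.p. in 4:1 v/v PEG300:Tween80 at 4 ul g^-1 (4-40 mg kg^-1); vehicle controls. Brain membrane proteomes (1 mg ml^-1 in PBS) labelled with FP-rhodamine (2 μM) for 30 min at room temperature. Readout by SDS-PAGE and in-gel fluorescence scanning, compared with vehicle.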

Mus musculus [14] = experiment: Inhibition of MAGL in C57B1/6J mouse brain membrane at 4 mg/kg, ip after 4 hrs by competitive activity-based protein profiling method relative to control; type: functional; conditions: route intraperitoneal
In short: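 Male C57Bl/6J mice (6-8 weeks, 20-26 g) dosed i.p. in 4:1 v/v PEG300:Tween80 vehicle at 4 ul g^-1; killed 4 h post-dose. Brain membrane proteomes were then labelled with FP-rhodamine (2 μM, 30 min, room temperature), resolved by SDS-PAGE and scanned in-gel for fluorescence. MAGL signal was compared with vehicle-treated controls.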

With `O=C(Oc1ccc([N+](=O)[O-])cc1)N1CCC(C(O)(c2ccc3c(c2)OCO3)c2ccc3c(c2)OCO3)CC1` the inhibition [1] was “Active”, the inhibition (Mus musculus [2]) was “inactive” and the pIC50 [3] was 5.40. For the same molecule, the inhibition (Mus musculus [4]) was “inactive”, the Activity (Mus musculus [5]) was “inactive” and the inhibition (Mus musculus [6]) was “inactive”. For the same molecule, the inhibition (Mus musculus [7]) was “Active”, the inhibition (Mus musculus [8]) was “Active” and the inhibition (Mus musculus [9]) was “inactive”. The Activity (Mus musculus [10]) was “inactive”, the inhibition (Mus musculus [11]) was “Active” and the Activity (Mus musculus [12]) was “Active”. For the same molecule, the inhibition (Mus musculus [13]) was “Dose-dependent effect” and the “fold change (FC)” value (Mus musculus [14]) was 5.
